Assay outcomes as filed in PubChem.
MrgX1 agonist: agonists of human MrgX1 receptor, primary screen, HEK293 cells, Fluo-4 calcium flux | B-score at 10 µM | 310,000 compounds, 0.44% hits | Mas-related G-protein coupled receptor member X1 (Homo sapiens), Q96LB2 | Fluo-4 calcium fluorescence, agonist mode; active compounds read high;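 active = calcium response B-score plate-corrected fluorescence ratio at least 3 library SD, with starting fluorescence B-score inside 5 SD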
Target sequence (Q96LB2 whole entry, looked up): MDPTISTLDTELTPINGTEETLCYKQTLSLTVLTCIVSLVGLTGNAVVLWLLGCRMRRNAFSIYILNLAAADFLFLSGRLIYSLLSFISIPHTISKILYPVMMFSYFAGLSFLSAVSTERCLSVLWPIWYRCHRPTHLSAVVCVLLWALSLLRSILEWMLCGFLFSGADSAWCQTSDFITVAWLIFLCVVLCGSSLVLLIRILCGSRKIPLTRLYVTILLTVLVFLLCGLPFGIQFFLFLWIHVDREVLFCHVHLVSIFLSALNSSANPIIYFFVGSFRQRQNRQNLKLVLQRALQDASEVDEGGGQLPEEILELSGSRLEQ
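Test system: HEK293 cells stably expressing human MrgX1 receptor; amount: 15,000 cells per well; doses: compound delivered in addition one of three; times: overnight plating before 1 h dye loading; detection: Fluo-4 NW calcium-flux fluorescence, kinetic read; read-out basis: B-scored fluorescence response ratio; controls: positive and negative controls per plate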
MrgX1 allo act: positive allosteric modulators of MrgX1, primary screen, HEK293 cells, Fluo-4 calcium flux. B-score at 10 µM. FDSS; active compounds read high. 310,000 compounds, 0.63% hits. Mas-related G-protein coupled receptor member X1 (Homo sapiens), Q96LB2;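 active = plate-corrected calcium response at least 3 library SD above typical, normal starting fluorescence, not activating the receptor alone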;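 note: compound read alongside a low EC10 to EC30 dose of BAM8-22 agonist; peak minus trough fluorescence over baseline measured at the second addition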
RGS4 act: RGS4 potentiators or activators, primary screen, cell-based, HEK293 M3R inducible RGS4, calcium flux | carbachol calcium flux Fluo4; active compounds read low | B-score at 10 µM | 310,000 compounds, 0.92% hits;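 active = B-score of the integrated calcium signal more than 4 SD below the library mean, with starting fluorescence not abnormally high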;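 note: negative B-score means reduced calcium response which marks RGS4 activation or potentiation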
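Detection: kinetic calcium fluorescence imaging with Fluo4-AM dye, 2 µM / Material: HEK293 cells with stable M3R and inducible RGS4 / Schedule: recording 10 s baseline at 1 Hz, 100 s post-agonist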
MrgX1 antag: antagonists of human MrgX1 receptor, primary screen, HEK293 cells, Fluo-4 calcium flux; Mas-related G-protein coupled receptor member X1 (Homo sapiens), Q96LB2; BAM8-22 antagonism; active compounds read low; B-score at 10 µM; 310,000 compounds, 1.3% hits; AID 588676, 2011;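 active = calcium-response B-score plate-corrected more than 3 library SD below zero, starting fluorescence within 5 deviations, no agonist response on first addition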;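 note: peak minus trough fluorescence over baseline after final BAM8-22 challenge near maximal dose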
RGS4 inh: RGS4 inhibitors, primary screen, cell-based, HEK293 M3R inducible RGS4, calcium flux; Fluo-4 calcium flux; active compounds read high; triggered by carbachol at its EC20; B-score at 10 µM; 310,000 compounds, 0.45% hits; AID 463165, 2010;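 active = B-score, a plate-corrected calcium signal, over three deviations above library mean, with baseline fluorescence within five deviations of library mean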;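 note: RGS4 expression induced by doxycycline in cells with stable M3 receptor; B-score is computed from the integrated fluorescence ratio over baseline after carbachol; higher B-score means a larger calcium signal and so more RGS4 inhibition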
Target sequence (P49798 whole entry, looked up): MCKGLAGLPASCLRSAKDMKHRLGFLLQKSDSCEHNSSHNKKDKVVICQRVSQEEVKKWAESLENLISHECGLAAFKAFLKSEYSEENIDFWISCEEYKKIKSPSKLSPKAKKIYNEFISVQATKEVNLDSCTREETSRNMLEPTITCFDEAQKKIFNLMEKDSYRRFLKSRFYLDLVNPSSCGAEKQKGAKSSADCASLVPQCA
Of the large screens only hits and unclear results are named; the others gave an inactive call. Hits are enriched below; roughly 3.5% of the tested compounds scored in any of these assays.

CCOc1ccc(-c2[nH]ncc2-c2ccc(Cl)cc2)c(O)c1	MrgX1 allo act 13, MrgX1 antag -13
CN(C)CCOC1c2ccccc2C=Cc2ccccc21	RGS4 act -7.08
Cc1ccc(-c2c[n+](CC(=O)N3c4ccccc4Sc4ccccc43)c3n2CCC3)cc1	RGS4 act -8.9
CCN(CC)c1ccc(/C=C2/C(=O)ON=C2C)cc1	MrgX1 agonist 56.7
CCOC(=O)/C(C#N)=C(C)/C=C1\Sc2ccccc2N1CC	MrgX1 antag -5.4
Cc1cccc(N=C2NC(=O)S/C2=C\c2ccco2)c1	none
CCOC(=O)C(=O)NNc1ccc(C)cc1	MrgX1 antag -9
Cc1cccc(C)c1OCc1nnc(SCC(=O)Nc2ccc(N3CCOCC3)cc2)o1	none
CCCCNC(=O)COC(=O)CCC(=O)c1ccc(F)cc1	MrgX1 antag -6.1
O=C(/C=C/NNC(=O)c1ccc(Br)cc1)c1ccccc1	none
O=[N+]([O-])c1cc(F)c2cccnc2c1O	none
O=C(O)c1ccccc1-c1ccc(/C=C2\SC(=O)N(c3ccccc3)C2=O)o1	none
Cc1nn(-c2cc(N(S(C)(=O)=O)S(C)(=O)=O)c(Cl)cc2Cl)c(=O)n1C	none
C#CCOCCOCCOCCNc1nc(N2CCN(C(=O)CCCCCCCCCCNC(=O)[C@H](CCCCN)n3cc(C)nn3)CC2)nc(N2CCN(C(=O)CCCCCCCCCCNC(=O)[C@@H]([C@H](C)O)n3cc(C)nn3)CC2)n1	none (no result: RGS4 act, RGS4 inh)
COc1ccc(NC(=O)COc2cccc(-n3cnnn3)c2)cc1	none
COc1ccc(NC(=O)/C(C#N)=C\c2ccc(N3CCOCC3)o2)cc1	RGS4 act -8.57
CC(C)N(C(=S)Nc1cccc(C(F)(F)F)c1)C(C)c1ccccn1 (stereo not given)	MrgX1 antag -9.46
O=C(NCCN1C(=O)S/C(=C\c2ccc(Cl)c([N+](=O)[O-])c2)C1=O)C1=COCCO1	none
CC(=O)c1cc(NC(=O)c2ccc(Cl)cc2)c(=O)oc1/C=C/N(C)C	MrgX1 agonist 38
Cc1c(C)c2c(C)nn(-c3ccccc3)c2[nH]c1=O	none
Cc1nnc(NC(=O)c2ccc(C)c(S(=O)(=O)N3CCOCC3)c2)s1	none
Cc1onc(-c2cccc(Cl)c2Cl)c1C(=O)O/N=C(\N)c1ccc([N+](=O)[O-])o1	RGS4 act -8.7
Cc1cc(NC(=O)CSCC(=O)OC(C)C(=O)c2cc(C)c(C)cc2C)no1 (stereo not given)	none
COc1cc(CNCc2cc(OC)c(OC)c(OC)c2)cc(OC)c1	none
CC1(C)N=C(N)N=C(N)N1c1ccc(Oc2ccc(Cl)cc2)c(Cl)c1	RGS4 act -7.53
COc1ccc(/C=C/c2nc(-c3ccccc3O)n[nH]2)cc1	none
COc1cc(/C=C2/C(=O)c3cccc([N+](=O)[O-])c3C2=O)c(Br)cc1O	MrgX1 agonist 35 (no result: RGS4 act, RGS4 inh)
COc1ccc(/C=C2/SC(=O)N(NS(=O)(=O)c3ccccc3)C2=S)cc1OC	MrgX1 agonist 27
CC1=CC(=O)C(C(C)C)=C/C1=N\OC(=O)c1cccc2nc(C)oc12	MrgX1 antag -5
Cc1cc(N)n2ncc(-c3ccc(F)cc3)c2n1	none
COc1ccc(CN(C)Cc2cc(=O)oc3cc(C)c(C(C)C)cc23)cc1OC	RGS4 act -7.1
Cc1ccc(-c2cc(-c3ccccc3Cl)[nH]n2)c(O)c1	none
CCC(=O)NC(=S)Nc1ccc(NC(=O)c2cc3ccccc3o2)c(OC)c1	none
COc1cc(C(C)=O)ccc1OCC(=O)N1CCc2ccccc2C1	none
Oc1ccc(Cl)cc1C1=NNC(c2cccs2)C1 (stereo not given)	MrgX1 antag -5.6
COC(=O)c1ccc(N)c(N=CC2=C(O)CC(C)(C)CC2=O)c1	MrgX1 agonist 27
COc1cccc(C(C(=O)NC2CCCC2)N(C(=O)CNC(=O)c2ccco2)c2cccnc2)c1 (stereo not given)	none
Cc1ccc(NC(=O)c2cccs2)cc1NC(=O)c1cccnc1	none
COc1ccc(/C=C2/SC(=O)N(CCNC(=O)C3COc4ccccc4O3)C2=O)cc1 (stereo not given)	none
CC(=O)C1=C(C)Nc2ncnn2C1c1ccccc1F (stereo not given)	none
CCN=C1S/C(=C\c2ccc(OCC)c(OC)c2)C(=O)N1CC	MrgX1 antag -5.1
O=C(COc1ccc(Cl)cc1Cl)Nc1ccccc1F	RGS4 act -7.2
O=C1CCC(/C=C/c2ccccc2)=NN1Cc1ccccc1	MrgX1 allo act 10.2
COc1ccccc1N1CCN(C(=O)CSc2nc3ccccc3nc2N2CCCCC2)CC1	none
CN(CCOc1ccc(Cl)cc1)C(=O)C1CCN(C(=O)c2ccc(Cl)cc2)CC1	none
COc1cc(/C=C2\SC(=S)N(C(Cc3ccccc3)C(=O)O)C2=O)ccc1O (stereo not given)	MrgX1 agonist 56
O=C(N/N=C/c1cn(-c2cccs2)nc1-c1ccccc1)c1ccccc1O	MrgX1 antag -8.3
Cc1ccc(SCC(=O)OCn2nnc3ccccc3c2=O)cc1C	none
CN(Cc1cnccn1)Cc1nc(Cc2ccccc2Cl)no1	none
